# Screens from PubChem.
# esBAF inh – blocks esBAF chromatin remodeling in mouse ES cells; Bmi1-luciferase knock-in reporter, 24 h; 100% = twice the neutral-well signal; reporter increase, % at 12.5 µM; 350,000 compounds, 2% hits; in the data active means activation above about 40%; inconclusive means no clear call, values can overlap the other calls;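 further: 0% = median of the plate's neutral control wells and 100% = double that signal; a rise in the Bmi1 reporter signal indicates esBAF inhibition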
# Wnt bcat act – activators of Wnt/beta-catenin signaling; Wnt/beta-catenin reporter cell assay, activator, plate reader; 300,000 compounds, 1.2% hits; activation, % at 9.35 µM; AID 743398; in the data active means activation above about 30%, passing the limit was not always enough; inconclusive means no clear call, values can overlap the other calls;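 further: 0% = neutral control wells and 100% = positive control wells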
# MITF TRPM1 HTS – increases MITF-driven TRPM1 promoter luciferase signal | SK-MEL-5 TRPM1-promoter luciferase, 24 h; % of positive control, neutral wells = 0 | 300,000 compounds, 0.75% hits | activation, % at 12.5 µM;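 active means mean activation of at least 80% with every replicate also reaching 80%; inconclusive means mean reaches 80% but some replicate falls short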;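 further: 0% = neutral control wells and 100% = parthenolide positive control wells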
# XiGFP reactiv – activators of X-chromosome reactivation in mouse fibroblasts. AID 743238. activation, % at 7.58 µM. XiGFP mouse fibroblasts, % GFP-positive cells imaging, 3 d; cells co-treated with 5-aza-dC sensitizer; scaled so ellipticine positive control = 100%. 360,000 compounds, 0.055% hits;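 active means mean normalized replicate activation at least 10% and every replicate at or above 10%; inconclusive means only one of the two criteria met; inactive means mean below 10% and not all replicates reach 10%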;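 further: 0% = median of on-plate neutral control wells and 100% = ellipticine 6 µM median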
#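 Material: SV40-immortalized XiGFP fibroblast cells, line 68-5-11 | Buffer or medium: DMEM containing 5-aza-dC | Dosing: One concentration, pinned | Times: 3 d treatment, 15 min room-temperature fixation | Controls: Ellipticine 6 µM positive control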
# Vif imaging – inhibitors of HIV Vif. HEK293T cells, Vif self-association by quenched fluorescence, imaging, 24 h. 340,000 compounds, 0.35% hits. inhibition, % at 7.49 µM; in the data active means inhibition above about 50%, passing the limit was not always enough; inconclusive means no clear call, values can overlap the other calls; inactive means below about 31%
# The depositor's hits bear a star; ? = inconclusive; / = not tested or not shown. Shown are actives, neighbours in structure and some others; about 2.6% of the full set was active somewhere.
SMILES,esBAF inh,Wnt bcat act,MITF TRPM1 HTS,XiGFP reactiv,Vif imaging
O=C(/C=C/c1ccco1)Oc1ccc(C(=S)N2CCOCC2)cc1,/,84*,1,0,-1
CCC(=O)Nc1cc2nn(-c3ccccc3)nc2cc1Cl,36,38*,7,/,-6
COc1ccc(NC(=O)c2cc(-c3ccccc3Cl)on2)cc1,63*,?,/,0,-11
Cn1cc(SCC(=O)N2CCOCC2)c2ccccc21,16,1,/,0,11
Cc1ccc(S(=O)(=O)N(C)C[C@@H]2Oc3c(NC(=O)C4CCOCC4)cccc3C(=O)N([C@@H](C)CO)C[C@@H]2C)cc1,-3,/,/,0,/
O=C(NCc1ccc(Cl)cc1Cl)Nc1ccccc1,/,46*,66,0,10
C[C@@H]1CN([C@H](C)CO)C(=O)c2cc(-c3cncnc3)cnc2O[C@@H]1CN(C)C(=O)CN1CCOCC1,-5,/,/,-1,/
CC(C)NC(=O)Nc1ccc2c(c1)CC(=O)N(C)C[C@@H](C)[C@H](CN(C)C(=O)OC(C)(C)C)O2,/,/,/,0,/
C[N+](C)(C)CC(O)CC(=O)O (centres undefined),12,-2,2,0,116*
C=CCOn1c(=O)c(-c2cc3ccccc3o2)[n+]([O-])c2ccccc21,54*,/,39,/,8
O=C(C[C@@H]1C[C@H]2c3cc(NC(=O)NC4CCCCC4)ccc3O[C@H]2[C@@H](CO)O1)NC1CCCC1,/,/,/,0,/
Cc1ccc(NC(=O)CC(=O)c2ccccc2)cc1C,75*,-1,144*,0,-11
COc1ccc2c3c([nH]c2c1)[C@H](CO)N(C(C)=O)CC31CCN(C(=O)Nc2ccccc2F)CC1,/,/,/,0,/
O=C(c1cccnc1)N1CC2(C1)[C@H](c1ccccc1)[C@@H](CO)N2C(=O)c1cccnc1,/,/,/,0,/
CC1CN(Cc2ccccc2)c2nc3c(c(=O)[nH]c(=O)n3C)n2C1 (centres undefined),/,34*,-1,0,6
CCCCCCOC(=O)C(C#N)c1nc2ccccc2nc1N1CCOCC1 (centres undefined),0,/,4,/,182*
CC(C)CC#Cc1cnc2c(c1)C(=O)N([C@@H](C)CO)C[C@H](C)[C@@H](CN(C)S(=O)(=O)c1cccs1)O2,4,/,/,0,/
Cc1ccccc1Nc1nc(N)c2ccccc2n1,-20,40*,29,-1,8
Nc1nc(SCc2ccccc2Cl)[nH]c(=O)c1-c1ccccc1,14,/,6,/,2
COc1ccc2c3c(n(C)c2c1)[C@@H](CO)N(Cc1nccs1)CC31CN(C(C)=O)C1,/,/,/,0,/
COc1ccc(NC(=O)N(C)C[C@@H]2OCc3ccccc3-c3c(n(C)c4ccccc34)C(=O)N([C@H](C)CO)C[C@@H]2C)cc1,/,/,/,1,/
CC(=O)N1[C@@H]2c3ccc(C4=CCCC4)c(=O)n3C[C@H]1[C@H](CO)[C@H]2C(=O)N[C@H](C)c1ccccc1,0,/,/,0,/
Cc1ccc(Nc2nc3ccccc3o2)cc1F,14,31*,12,/,-24
Fc1ccc(N2CCN(c3ncnc4c3nnn4Cc3ccccc3Cl)CC2)cc1,/,/,-7,/,/
O=C(N/N=C/c1c[nH]c2ccccc12)c1cccs1,/,43*,/,0,8
SMILES,esBAF inh,Wnt bcat act,MITF TRPM1 HTS,XiGFP reactiv,Vif imaging
O=C(c1ccccc1)c1cnc(Nc2ccccc2Cl)s1,55*,/,98*,/,5
O=C(COc1ccccc1Br)Nc1ccc2c(c1)OCCCO2,51*,0,108*,0,10
CCCC(=O)N1CCC2(CC1)CN(C(=O)C1CCCCC1)[C@H](CO)c1[nH]c3cc(OC)ccc3c12,/,/,/,0,/
Clc1ccc(N=C2SCC3CCCCN23)cc1 (centres undefined),53*,16,97*,0,14
CC(=O)COc1ccc2c(C)c(C)c(=O)oc2c1,11,4,/,/,6
COc1ccc2nc(N3CCC(C)CC3)c(C#N)cc2c1,64*,/,84*,/,-1
C=CCn1c(-c2cccs2)nc2nc3ccccc3nc21,46*,4,9,/,-10
COc1ccccc1NC(=O)C(=O)NCCC1CCCCN1S(=O)(=O)c1ccccc1 (centres undefined),-5,0,-11,0,-4
N#C[C@@H]1[C@@H](c2ccc(C#Cc3ccccc3F)cc2)[C@@H](CO)N1C(=O)C1CCCCC1,51*,/,/,0,/
O=C(COC(=O)c1c2c(nc3ccccc13)/C(=C\c1ccco1)CC2)NC1CCCC1,12,-3,-3,0,5
c1csc(-c2cnc3ccccc3n2)c1,/,55*,/,/,1
COc1ccc(/C(N)=N/OC(=O)c2ccco2)cc1,-35,-2,-18,0,4
